# Measured values from different studies.
# Each line is one published result; the experiments were not run side by side.
# Organism: Staphylococcus aureus
# Read-out: microbial growth
SMILES,method,strain,time,MIC
Cc1nn(-c2ccccc2)c2c1C(c1ccco1)N(C(=O)c1ccncc1)N2 (centres unmarked),,MTCC96,24 h,64 µg/mL
Cl.N[C@@H]1CCN(c2cc(C(=O)NCC(=O)O)ccc2NC(=O)c2cc(Br)c(Br)[nH]2)C1,broth dilution,ATCC29213,,> 32 µg/mL
C[C@@H]1O[C@@H](OC[C@H]2O[C@@H](Oc3c(-c4ccc(OCCO)c(OCCO)c4)oc4cc(OCCO)cc(O)c4c3=O)[C@H](O)[C@@H](O)[C@@H]2O)[C@H](O)[C@H](O)[C@H]1O,broth dilution,,16 h,> 1020 µg/mL
COc1ccc(C2c3c(C)nn(-c4ccccc4)c3NN2C(=O)c2ccncc2)cc1 (centres unmarked),,MTCC96,24 h,64 µg/mL
O=C(OC[C@H]1O[C@@H](OC(=O)c2cc(O)c(O)c(O)c2)[C@H](OC(=O)c2cc(O)c(O)c(O)c2)[C@@H](OC(=O)c2cc(O)c(O)c(O)c2)[C@@H]1OC(=O)c1cc(O)c(O)c(O)c1)c1cc(O)c(O)c(O)c1,broth dilution,,16 h,100 µg/mL
O=C(C=Cc1ccc(O)c(O)c1)Oc1cccc2cccnc12,broth dilution,FDA209,,8 µg/mL
Cc1[nH]c(C(=O)Nc2ccc(C(=O)NCC(=O)O)cc2N2CCNCC2)c(Cl)c1Cl.Cl,broth dilution,ATCC29213,,> 32 µg/mL
CN[C@H](CC(C)C)C(=O)N[C@H]1C(=O)N[C@@H](CC(N)=O)C(=O)N[C@H]2C(=O)N[C@H]3C(=O)N[C@H](C(=O)N[C@H](C(=O)O)c4cc(O)cc(O)c4-c4cc3ccc4O)[C@H](O)c3ccc(c(Cl)c3)Oc3cc2cc(c3O[C@@H]2O[C@H](CO)[C@@H](O)[C@H](O)[C@H]2O[C@H]2C[C@](C)(N)[C@H](O)[C@H](C)O2)Oc2ccc(cc2Cl)[C@H]1O,,BAA44 MRSA,,1 µM
C[C@@H]1O[C@@H](OC[C@H]2O[C@@H](Oc3cc(O)c4c(c3)O[C@H](c3ccc(O)cc3)CC4=O)[C@H](O)[C@@H](O)[C@@H]2O)[C@H](O)[C@H](O)[C@H]1O,broth dilution,,16 h,> 250 µg/mL
O=C(O)c1cn(C2CC2)c2cc(N3CCNCC3)c(F)cc2c1=O,,MTCC96,24 h,0.12 µg/mL
CC(O)CSc1nnc(-c2cc3c(ccc4ccccc43)o2)n1-c1ccccc1 (centres unmarked),,,,10000 µg/mL
C=C/C=C(\C)CC[C@H]1C[C@H](O)CC(=O)O1,broth dilution,ATCC6538P,,256 µg/mL
CC(O)CSc1nnc(COc2ccc(Cl)cc2Br)n1-c1ccccc1 (centres unmarked),,,,12000 µg/mL
CC1(C)S[C@@H]2[C@H](NC(=O)[C@H](N)c3ccccc3)C(=O)N2[C@H]1C(=O)O,broth dilution,FDA209,,4 µg/mL
Cc1[nH]c(C(=O)Nc2ccc(C(=O)NCC(=O)O)cc2N2CC[C@H](N)C2)c(Cl)c1Cl.Cl,broth dilution,ATCC29213,,> 32 µg/mL
CC(O)CSc1nnc(-c2cc3ccccc3o2)n1-c1ccccc1 (centres unmarked),,,,2500 µg/mL
Cc1nn(-c2ccccc2)c2c1C(c1ccc(O)cc1)N(C(=O)c1ccncc1)N2 (centres unmarked),,MTCC96,24 h,> 100 µg/mL
CC1(C)S[C@@H]2[C@H](NC(=O)[C@H](N)c3ccccc3)C(=O)N2[C@H]1C(=O)O,,,24 h,< 1.25 µM
CC(C)(C)OC(=O)N[C@H]1CCN(c2cc(C(=O)NCC(=O)O)ccc2NC(=O)c2cc(Br)c(Br)[nH]2)C1,broth dilution,ATCC29213,,> 32 µg/mL
Cc1nn(-c2ccccc2)c2c1C(c1ccc(N(C)C)cc1)N(C(=O)c1ccncc1)N2 (centres unmarked),,MTCC96,24 h,8 µg/mL
CC(C)(C)OC(=O)N1CCN(c2cc(C(=O)NCC(=O)O)ccc2NC(=O)c2cc(Br)c(Br)[nH]2)CC1,broth dilution,ATCC29213,,> 32 µg/mL
O=C(C=Cc1ccc(O)c(O)c1)OCCc1ccccc1,broth dilution,FDA209,,16 µg/mL
Cc1[nH]c(C(=O)Nc2ccc(C(=O)NCC(=O)O)cc2N2CCN(C(=O)OC(C)(C)C)CC2)c(Cl)c1Cl,broth dilution,ATCC29213,,> 32 µg/mL
Nc1ccccc1OC(=O)C=Cc1ccc(O)c(O)c1,broth dilution,FDA209,,8 µg/mL
Cc1[nH]c(C(=O)Nc2ccc(C(=O)NCC(=O)O)cc2N2CC[C@@H](NC(=O)OC(C)(C)C)C2)c(Cl)c1Cl,broth dilution,ATCC29213,,> 32 µg/mL
Cc1ccccc1NC(=O)C=Cc1ccc(O)c(O)c1,broth dilution,FDA209,,8 µg/mL
